# Laboratory results from article PMC2793091 (Biochemistry, 2009).
# Read-outs that look alike come from different tables or passages of the source.
# Columns and labels:
# VAChT = settings: cited from earlier work
# [1] = pH 10
# [2] = titration of (±)-vesamicol absorbance at 263 nm; cited from earlier work
# [3] = test system: postnuclear supernatant from cells not transfected with VAChT; format: binding, rat; settings: five nM [3H]vesamicol
# Procedure, shortened: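 Postnuclear supernatant (1500g, 10 min) from untransfected PC12^A123.7 cells, in sucrose/HEPES/DTT buffer pH 7.4. 20 μg protein mixed with iso-osmolal MES/HEPES/AMPSO pH buffer. Started with [³H]vesamicol in potassium tartrate/HEPES/DTT buffer; 10 min, 23°. pH measured just before filtration. Two portions filtered, washed with ice-cold buffer containing 5 μM (±)-vesamicol, scintillation-counted, averaged. Nonspecific binding measured with 5 μM (±)-vesamicol.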
# sigma 2 receptors = settings: cited from earlier work
# sigma 1 receptors = settings: cited from earlier work
# [4] = Solubility in binding buffers at different pH
molecule,measurement,setting,value
"Nc1cccc2c1CC(N1CCC(c3ccccc3)CC1)C(O)C2 (racemic) [(±)-ABV, (±)-aminobenzovesamicol]",potency relative to (±)-vesamicol,VAChT,about 1000 fold
same,solubility,[1],soluble
(−)-[^3H]trans-2-(4-phenylpiperidino)cyclohexanol [[^3H]vesamicol],pKaves (protonated vesamicol),[2],9.0 ± 0.1
same,"""specific-nonspecific"" binding",[3]; high pH,~ 0.4 pmol/mg
same,"""specific-nonspecific"" binding",[3]; low pH,essentially no
(−)-trans-2-(4-phenylpiperidino)cyclohexanol [(−)-vesamicol],pKaves (protonated vesamicol),[2],9.0 ± 0.1
same,affinity relative to VAChT,sigma 2 receptors,only somewhat less than for VAChT
same,affinity relative to VAChT,sigma 1 receptors,only somewhat less than for VAChT
(±)-trans-2-(4-phenylpiperidino)cyclohexanol [(±)-vesamicol],solubility,"[4]; 200 μM, pH 10 (data not shown)",not soluble
same,solubility,"[4]; 1 mM, acidic and neutral pH",soluble
